Target: Steroidogenic factor 1 (Homo sapiens) (UniProt Q13285)
Experiment: SF-1 driven luciferase reporter response, dose response, counter-screen for RORA activator project, CHO-K1 cells (AID 695)
Conditions: CHO-K1 SF1 luciferase transactivation, luminescence
Outline: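 material = CHO-K1 cells with Gal4-SF-1 fusion and luciferase reporter | measure = EC50 by four-parameter fit | incubation = 20 h compound treatment, 37 °C | benchmarks = mock-transfected CHO-K1 cells as background reference | technique = luciferase luminescence with SteadyLite reagent | replication = triplicate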

SMILES | EC50
O=C1COc2ccc(OCc3ccc(F)cc3)cc21 | 1710 nM
C=CCOc1ccc(/C=C/C(C)=N\O)cc1 | 1020 nM
